Assay outcomes (PubChem)
Only some compounds are listed: those with a hit (about 9.4% of all), similar ones and a draw of the others.
SKKanGAS inh: inhibitors of SKKanGAS S. pyogenes growth in kanamycin (SK-promoter or general growth effect); BacTiter-Glo, 6 h; inhibition, % at 7.5 µM; 300,000 tested, 1.3% active; AID 1662;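 active means mean replicate score, as percent of positive control median, at least 50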;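 further: strain carries kanamycin resistance gene driven by streptokinase promoter and grows in 40 µg/ml kanamycin; loss of luminescence reflects streptokinase promoter inhibition or plain growth inhibition; 0% = median of DMSO wells and 100% = positive control at its reference dose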
CSC inhib: cancer stem cell inhibition; inhibition, % at 7.5 µM; 300,000 tested, 1.1% active; cancer stem cell-like cells viability, luminescence; in the data active means inhibition above about 75%; tested in HMLE shEcad cells
L major viab: reduces viability of Leishmania major promastigotes; resazurin fluorescence viability; inhibition, % at 10 µM; 200,000 tested, 9% active; in the data active means inhibition above about 50%;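 further: promastigotes grown with compound for 44 hours at 28 °C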
Mdm2 MdmX PPI: human Mdm2/MdmX binding inhibition. O15151+Q00987. SaOS-2 split-luciferase Mdm2/MdmX complementation, luminescence. inhibition, % at 8 µM. 330,000 tested, 3% active. AID 485346;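 active means inhibition of at least 50% at 8 µM in the primary screen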
Target sequence (O15151 whole entry, looked up): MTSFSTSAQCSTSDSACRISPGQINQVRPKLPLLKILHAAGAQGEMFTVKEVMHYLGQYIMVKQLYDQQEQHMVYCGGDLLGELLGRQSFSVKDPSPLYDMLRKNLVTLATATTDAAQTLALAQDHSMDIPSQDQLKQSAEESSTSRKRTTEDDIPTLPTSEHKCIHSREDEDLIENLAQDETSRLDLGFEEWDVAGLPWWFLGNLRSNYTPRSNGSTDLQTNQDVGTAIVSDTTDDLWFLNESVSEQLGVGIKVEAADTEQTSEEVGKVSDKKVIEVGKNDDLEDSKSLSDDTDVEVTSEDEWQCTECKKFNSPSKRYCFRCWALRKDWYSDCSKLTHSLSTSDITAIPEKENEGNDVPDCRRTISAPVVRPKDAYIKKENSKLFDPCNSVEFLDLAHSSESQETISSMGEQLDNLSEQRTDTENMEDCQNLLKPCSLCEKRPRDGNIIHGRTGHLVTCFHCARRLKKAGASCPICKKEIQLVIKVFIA
Target sequence (Q00987 whole entry, looked up): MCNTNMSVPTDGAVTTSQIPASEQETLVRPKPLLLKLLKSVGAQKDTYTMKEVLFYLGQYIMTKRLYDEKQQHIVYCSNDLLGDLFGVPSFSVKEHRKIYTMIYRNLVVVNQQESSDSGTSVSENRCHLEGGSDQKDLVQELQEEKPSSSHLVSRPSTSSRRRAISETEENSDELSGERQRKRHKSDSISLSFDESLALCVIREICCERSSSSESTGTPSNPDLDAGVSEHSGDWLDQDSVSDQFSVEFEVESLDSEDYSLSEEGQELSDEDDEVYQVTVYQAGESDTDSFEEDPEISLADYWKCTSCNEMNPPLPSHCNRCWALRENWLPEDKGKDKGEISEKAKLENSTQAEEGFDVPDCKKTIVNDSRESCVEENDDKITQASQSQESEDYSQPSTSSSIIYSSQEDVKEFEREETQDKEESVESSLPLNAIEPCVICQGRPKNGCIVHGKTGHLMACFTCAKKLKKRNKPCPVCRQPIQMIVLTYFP
Beta cell apopt: blocks beta cell apoptosis; INS-1E cytokine-induced death, ATP luminescence, 48 h; percent of positive-control rescue, neutral wells zero; protection from apoptosis, % (no concentration beside the values); 300,000 tested, 0.8% active; AID 435005;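 active means Every replicate reaches about 75%, or at least half do and their mean reaches it too, limit read from the data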;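 further: 0% = cytokine-treated negative control wells and 100% = positive control rescue; higher means more ATP so stronger rescue from cytokine killing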
T cruzi inh: T. cruzi replication inhibition. T. cruzi beta-gal in NIH3T3, luminescence, 90 h. inhibition, % (test concentration not listed). 300,000 tested, 1.4% active;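 active means mean inhibition across valid replicates above about 55%, limit read from the data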;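 further: signal also drops with host cell toxicity which is not excluded here; 0% = plate median of DMSO wells and 100% = zero luminescence signal; higher percent means less beta-gal luminescence so fewer parasites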
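Incubation – ≥90 h infection period, 3 h prior cell attachment · System – NIH/3T3 fibroblasts plus reporter T. cruzi · Doses – compound pinned at 50 nL/well, DMSO · Read-out basis – percent inhibition of parasite-derived β-gal signal · Signal – luminescent β-galactosidase signal after 60 min lysis · Also added – 5000 T. cruzi trypomastigotes/well · Medium – Low-serum DMEM with 2% FBS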
Mdm2 MdmX conf: confirmation of human Mdm2/MdmX interaction inhibitors; shares compounds with Mdm2 MdmX PPI; Mdm2-MdmX binding, luminescent assay; inhibition, % at 8 µM; 10,000 tested, 55% active; AID 489028; in the data active means inhibition above about 40%
FLuc counter: inhibits full-length luciferase, flagging false Mdm2/MdmX hits. SaOS-2 full-length luciferase counterscreen, luminescence. AID 504607. 6,200 tested, 77% active. inhibition, % at 8 µM. shares compounds with Mdm2 MdmX PPI;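 active means mean inhibition at 8 µM reaching about 37%, which flags the compound as non-specific, limit read from the data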;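 further: p53-null SaOS-2 cells with luciferase driven by a doxycycline-inducible promoter; compound on cells about two nights before reading with doxycycline added after day one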
Active calls of the source: *; ? = inconclusive; · = no result given; ! = not confirmed by another sample.

SMILES	SKKanGAS inh	CSC inhib	L major viab	Mdm2 MdmX PPI	Beta cell apopt	T cruzi inh	Mdm2 MdmX conf	FLuc counter
Cc1ccc2c(c1)Oc1ccc(NC(=O)CCCl)cc1C(=O)N2	8	92*	9	67*	-2	-69	68*	102*
CC1(NC(=S)Nc2ccccc2)CCS(=O)(=O)C1 (stereo not given)	-1	-8	·	5	-3	-12	·	·
Cc1nc(NC(=O)COC(=O)c2ccc(S(=O)(=O)N3CCc4ccccc4C3)cc2)c(Cl)cc1Cl	-12	-11	-2	9	-1	-5	·	·
CC(=O)N1CCC(=NNC(=O)c2cc3ccccc3cc2O)CC1	10	-16	·	62*	-2	-8	51*	58*
O=C1/C(=C/c2ccccc2Cl)SC(=S)N1CCC(=O)N1CCCCC1CCO (stereo not given)	11	11	·	53*	-37	-8	24	·
O=C(N/N=C\c1ccc(Cl)s1)C1COc2ccccc2O1 (stereo not given)	-6	-4	·	30	-3	-9	·	·
C=CCn1c(O)c(N=NC(=S)Nc2cccc(C)c2)c2ccccc21	94*	44	99*	61*	60	59*	55*	33
COc1ccccc1Nc1c2c(nc3ccccc13)CCC2	-2	70	·	56*	14	7	53*	58*
CCN1CCN(Cc2ccc(NC(=O)c3ccc(C)c(NC(=O)N4CCNC4=O)c3)cc2C(F)(F)F)CC1	-4	-5	·	59*	0	6	40*!	83*
Cc1cccc(NC(=O)CSc2nc3ccccc3nc2N2CCCCC2)c1	5	43	·	96*	4	19	44*	102*
NC(=S)N=Nc1c(O)n(Cc2ccccc2)c2ccccc12	3	-2	-6	28	6	41	·	·
CC1Cc2ccccc2N1C(=O)CSc1nnnn1C (stereo not given)	-7	-8	-6	4	-5	4	·	·
COc1ccc(C(=O)N/C(=C\c2cn(C)c3ccccc23)C(=O)NCCCN2CCOCC2)cc1OC	-1	-20	·	9	-1	3	·	·
CCOC(=O)N1CCN(S(=O)(=O)c2ccc(C(=O)Nc3nc4ccc(F)cc4s3)cc2)CC1	6	34	17	55*	39	3	23	·
O=C(c1ccc2c(Cl)c3c(nc2c1)CCCC3)N1CCC(N2CCCCC2)CC1	3	27	30	58*	-2	41	25	·
COC(=O)C1=C(C)N(Cc2ccccc2)C(=NCc2cccc(Cl)c2)N[C@H]1c1ccccc1	·	122*	·	89*	9	·	34	·
COc1ccc(C(=O)NC(=S)NNC(=O)c2ccc3ccccc3n2)cc1	18	1	·	56*	-18	51	33	52*
COc1ccc(OC)c(N(CC(=O)N2CCC(C)CC2)S(=O)(=O)c2ccc(OC)c(OC)c2)c1	-2	-2	2	-5	·	10	·	·
CC(=O)Nc1ccc(NC(=O)c2nc(S(=O)(=O)Cc3cccc(C)c3)ncc2Cl)cc1	3	91*	·	86*	-6	8	66*	51*
COc1ccc(C(=O)Sc2ccc(C)cc2)cc1OC	0	-7	-2	29	·	1	·	·
c1ccc(-c2noc(-c3ccncc3)n2)nc1	10	45	-2	-2	29	11	·	·
COC(=O)c1ccc(N2CCCCC2)c(NS(=O)(=O)c2ccc(C)cc2)c1	-4	·	97*	65*	·	47	57*	62*
Cc1cccc(NC(=S)N/N=C/c2ccc([N+](=O)[O-])s2)c1	101*	125*	93*	67*	103*	52	18	·
CC(C)CC(=O)N1CCN(Cc2ccc(C(F)(F)F)cc2)CC1	-1	-2	·	11	-5	5	·	·
COc1ccc(C2NC(=O)NC3=C2CCc2ccccc23)cc1 (stereo not given)	-4	20	1	55*	10	·	46*	83*
SMILES	SKKanGAS inh	CSC inhib	L major viab	Mdm2 MdmX PPI	Beta cell apopt	T cruzi inh	Mdm2 MdmX conf	FLuc counter
COc1cc(-c2ccc3oc(-c4ccsc4)c(C#CC4(O)CCCCC4)c3c2)cc(OC)c1OC	40	73	·	52*	15	41	9	·
CS(=O)c1nc(-c2ccc(Br)cc2)cc(-c2ccccc2)c1C#N (stereo not given)	-1	75*	100*	100*	12	15	87*	6
CCN(Cc1ccccc1)C(c1cc2ccc(C)cc2[nH]c1=O)c1nnnn1CCOC (stereo not given)	0	-10	10	22	-4	-11	·	·
CCc1ccc2nc(N(CCCN(C)C)C(=O)c3ccc(S(=O)(=O)N4CCCc5ccccc54)cc3)sc2c1	17	?	·	91*	20	61*	30	·
Cc1cccc(N/C(N)=N/c2nc(CSc3ccc(Cl)cc3)cc(=O)[nH]2)c1	6	7	·	68*	13	-29	7	·
CCOC(=O)c1cccc(NC(=O)c2ccc(NC(=O)c3ccco3)cc2)c1	5	-7	·	73*	2	5	13	·
COc1ccc(-c2oc3cccnc3c2C#CCO)cc1	-9	-9	·	16	8	-10	·	·
CCOc1ccccc1OCCN1CCCC1	-4	-1	·	-4	·	-9	·	·
CC(C)Oc1ccc(CNC(=O)c2cc(S(=O)(=O)N3CCOCC3)cn2C)cc1	-3	-4	·	32	1	11	·	·
COc1ccccc1CN1CC(C(=O)N2CCC(OC)CC2)CCC1=O (stereo not given)	-22	-6	·	14	-3	0	·	·
Clc1ccc(N2N=C(c3cccs3)CC2c2ccco2)cc1 (stereo not given)	-3	-7	4	25	2	12	·	·
O=C(/C=C/c1ccc(F)cc1)NC(Cc1c[nH]c2ccccc12)C(=O)O (stereo not given)	-3	-10	-3	4	4	-16	·	·
Cc1cccc(Cl)c1OCCCn1ccnc1	-7	-1	·	8	-1	14	·	·
CC(C)CN1C2CCCC1CC(NC(=S)NCc1ccco1)C2 (stereo not given)	10	4	34	29	-2	17	·	·
CC(=O)N1CCN(c2ncnc3sc(-c4ccccc4)cc23)CC1	6	19	18	21	-4	4	·	·
